Experimental data from ChEMBL document CHEMBL1132342, “Novel hypotensive agents from Verbesina caracasana. 6. Synthesis and pharmacology of caracasandiamide” (1999).

Assays:
Rattus norvegicus [1] = assay: Change in systolic blood pressure after iv administration of 5 uM/kg in anesthetized rats; assay type: functional, Artery
Rattus norvegicus [2] = assay: Change in diastolic blood pressure after iv administration of 5 uM/kg in anesthetized rats; assay type: functional, Artery
Rattus norvegicus [3] = assay: Change in heart rate after iv administration of 5 uM/kg in anesthetized rats; assay type: functional
How it was run: (§1)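 Doses were 4.12 µM/kg (two agents), guanethidine 25, clonidine 0.108, hexamethonium 12, reserpine 8, papaverine 5 and histamine […]. Peak changes in systolic BP or HR were recorded.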

Rattus norvegicus [4] = assay: Maximum rate of rise of the left ventricular isovolumetric pressure was measured after iv administration of 5 uM/kg in anesthetized rats; ratio given for dP/dt; assay type: functional, Heart left ventricle
Rattus norvegicus [5] = assay: Maximum rate of rise of the left ventricular isovolumetric pressure was measured after iv administration of 2.5 mg/kg in anesthetized rats; ratio given for dP/dt; assay type: functional, Heart left ventricle
Rattus norvegicus [6] = assay: Change in systolic blood pressure after iv administration of 2.5 mg/kg in anesthetized rats; assay type: functional, Artery
Rattus norvegicus [7] = assay: Change in heart rate after iv administration of 2.5 ug/kg in anesthetized rats
Rattus norvegicus [8] = assay: Change in diastolic blood pressure after iv administration of 2.5 ug/kg in anesthetized rats
Rattus norvegicus [9] = assay: Change in systolic blood pressure after iv administration of 25 uM/kg in anesthetized rats; assay type: functional, Artery; how it was run: as §1
Rattus norvegicus [10] = assay: Change in diastolic blood pressure after iv administration of 25 uM/kg in anesthetized rats; assay type: functional, Artery
Rattus norvegicus [11] = assay: Maximum rate of rise of the left ventricular isovolumetric pressure was measured after iv administration of 25 uM/kg in anesthetized rats; ratio given for dP/dt; assay type: functional, Heart left ventricle
Rattus norvegicus [12] = assay: Change in heart rate after iv administration of 25 uM/kg in anesthetized rats; assay type: functional
Rattus norvegicus [13] = assay: Change in diastolic blood pressure after iv administration of 8 uM/kg in anesthetized rats; assay type: functional, Artery
Rattus norvegicus [14] = assay: Change in heart rate after iv administration of 8 uM/kg in anesthetized rats; assay type: functional; how it was run: as §1
Rattus norvegicus [15] = assay: Maximum rate of rise of the left ventricular isovolumetric pressure was measured after iv administration of 8 uM/kg in anesthetized rats; ratio given for dP/dt; assay type: functional, Heart left ventricle
Rattus norvegicus [16] = assay: Change in systolic blood pressure after iv administration of 8 uM/kg in anesthetized rats; assay type: functional, Artery
Rattus norvegicus [17] = assay: Change in diastolic blood pressure after iv administration of 0.625 mg/kg in anesthetized rats; assay type: functional, Artery
Rattus norvegicus [18] = assay: Maximum rate of rise of the left ventricular isovolumetric pressure was measured after iv administration of 0.625 mg/kg in anesthetized rats; assay type: functional, Heart left ventricle
Rattus norvegicus [19] = assay: Change in heart rate after iv administration of 0.625 ug/kg in anesthetized rats
Rattus norvegicus [20] = assay: Change in systolic blood pressure after iv administration of 0.625 ug/kg in anesthetized rats
Rattus norvegicus [21] = assay: Change in systolic blood pressure after iv administration of 12 uM/kg in anesthetized rats; assay type: functional, Artery; how it was run: as §1
Rattus norvegicus [22] = assay: Change in diastolic blood pressure after iv administration of 12 uM/kg in anesthetized rats; assay type: functional, Artery
Rattus norvegicus [23] = assay: Change in heart rate after iv administration of 12 uM/kg in anesthetized rats; assay type: functional
Rattus norvegicus [24] = assay: Maximum rate of rise of the left ventricular isovolumetric pressure was measured after iv administration of 12 uM/kg in anesthetized rats; assay type: functional, Heart left ventricle
Rattus norvegicus [25] = assay: Change in systolic blood pressure after iv administration of 1 mg/kg in anesthetized rats; assay type: functional, Artery
Rattus norvegicus [26] = assay: Change in diastolic blood pressure after iv administration of 1 mg/kg in anesthetized rats; assay type: functional, Artery
Rattus norvegicus [27] = assay: Change in heart rate after iv administration of 1 mg/kg in anesthetized rats; assay type: functional
Rattus norvegicus [28] = assay: Maximum rate of rise of the left ventricular isovolumetric pressure was measured after iv administration of 1 mg/kg in anesthetized rats; assay type: functional, Heart left ventricle

Compound: COc1ccc(Cc2nccc3cc(OC)c(OC)cc23)cc1OC [PAPAVERINE]
- BP (Rattus norvegicus [1]): -20 mmHg
- BP (Rattus norvegicus [2]): -15 mmHg
- Heart rate (Rattus norvegicus [3]): -18 beats min-1
- dP/dt (Rattus norvegicus [4]): -1204 mmHg s-1

Compound: CC(=O)OCC[N+](C)(C)C [ACETYLCHOLINE]
- dP/dt (Rattus norvegicus [5]): -4451 mmHg s-1
- BP (Rattus norvegicus [6]): -25 mmHg
- Heart rate (Rattus norvegicus [7]): -27 beats min-1
- BP (Rattus norvegicus [8]): -31 mmHg

Compound: N=C(N)NCCN1CCCCCCC1 [GUANETHIDINE]
- BP (Rattus norvegicus [9]): -29 mmHg
- BP (Rattus norvegicus [10]): -22 mmHg
- dP/dt (Rattus norvegicus [11]): -1090 mmHg s-1
- Heart rate (Rattus norvegicus [12]): -24 beats min-1

Compound: COC(=O)[C@H]1[C@H]2C[C@@H]3c4[nH]c5cc(OC)ccc5c4CCN3C[C@H]2C[C@@H](OC(=O)c2cc(OC)c(OC)c(OC)c2)[C@@H]1OC [RESERPINE]
- BP (Rattus norvegicus [13]): -29 mmHg
- Heart rate (Rattus norvegicus [14]): -51 beats min-1
- dP/dt (Rattus norvegicus [15]): -1438 mmHg s-1
- BP (Rattus norvegicus [16]): -35 mmHg

Compound: CC(C)NCC(O)c1ccc(O)c(O)c1 (configuration not stated) [ISOPROTERENOL]
- BP (Rattus norvegicus [17]): -31 mmHg
- dP/dt (Rattus norvegicus [18]): 9844 mmHg s-1
- Heart rate (Rattus norvegicus [19]): 46 beats min-1
- BP (Rattus norvegicus [20]): -20 mmHg

Compound: C[N+](C)(C)CCCCCC[N+](C)(C)C.[Cl-].[Cl-] [HEXAMETHONIUM CHLORIDE]
- BP (Rattus norvegicus [21]): -48 mmHg
- BP (Rattus norvegicus [22]): -40 mmHg
- Heart rate (Rattus norvegicus [23]): -46 beats min-1
- dP/dt (Rattus norvegicus [24]): -4421 mmHg s-1

Compound: CNC[C@H](O)c1ccc(O)c(O)c1 [EPINEPHRINE]
- BP (Rattus norvegicus [25]): 25 mmHg
- BP (Rattus norvegicus [26]): 16 mmHg
- Heart rate (Rattus norvegicus [27]): 41 beats min-1
- dP/dt (Rattus norvegicus [28]): 8416 mmHg s-1

Compound: NC[C@H](O)c1ccc(O)c(O)c1 [NOREPINEPHRINE]
- BP (Rattus norvegicus [25]): 43 mmHg
- BP (Rattus norvegicus [26]): 25 mmHg
- Heart rate (Rattus norvegicus [27]): 28 beats min-1
- dP/dt (Rattus norvegicus [28]): 5564 mmHg s-1
